Consider 22 molecules from ChEMBL document CHEMBL3243949, “Discriminant--analytical investigation on the structural dependence of hyperglycemic and hypoglycemic activity in a series of substituted o-toluenesulfonylthioureas and o-toluenesulfonylureas” (1979).

The structures appear in SMILES notation.

The test system of the first assay is Rattus norvegicus. Kind of assay: Hyperglycemic activity in rat assessed as blood glucose level per 100 ml at 70 mg/kg, ip after 90 mins. The assay is classed as functional. To be noted: route intraperitoneal. The procedure, abridged: (§1)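 Narcotized rats, six per experiment; blood sugar measured before and 90 min after intraperitoneal dosing (70 and 100 mg/kg used in study). Glucose determined by o-toluidine reaction in acid medium. Values are mean of six rats ± 2 s. Classed hyper- or hypoglycemic by Student's t test, before vs after, when α < 0.01.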
As for `CNC(=O)NS(=O)(=O)c1ccc(OC)cc1C`, the Activity is listed as 142 mg.

In the case of `CCNC(=O)NS(=O)(=O)c1ccc(OC)cc1C`, the Activity is given as 135 mg.

For `CCCNC(=O)NS(=O)(=O)c1ccc(OC)cc1C`, the Activity amounted to 135 mg.

With `CCCNC(=S)NS(=O)(=O)c1ccc(OC)cc1C`, the Activity turned out to be 153 mg.

Consider `COc1ccc(S(=O)(=O)NC(N)=O)c(C)c1`, for which the Activity is listed as 97 mg.

`CCOc1ccc(S(=O)(=O)NC(N)=O)c(C)c1`: the Activity is recorded as 103 mg.

As to `CCCCNC(=S)NS(=O)(=O)c1ccc(OCCC)cc1C`, the Activity turned out to be 160 mg.

On to `CCCCOc1ccc(S(=O)(=O)NC(=O)NC)c(C)c1`, for which the Activity amounted to 96 mg.

Regarding `CCCCNC(=O)NS(=O)(=O)c1ccc(OCCCC)cc1C`, the Activity was determined as 113 mg.

For `CCCCCOc1ccc(S(=O)(=O)NC(=O)NCCCC)c(C)c1`, the Activity was determined as 79 mg.

In the next assay the test system is Rattus norvegicus. In words: Hypoglycemic activity in rat assessed as blood glucose level per 100 ml at 70 mg/kg, ip after 90 mins. The assay is classed as functional. To be noted: route intraperitoneal. The procedure, abridged:
as §1
With `COc1ccc(S(=O)(=O)NC(=O)NCc2ccccc2)c(C)c1`, the Activity is 104 mg.

With `CCCCNC(=O)NS(=O)(=O)c1ccc(OCC)cc1C`, the Activity was determined as 114 mg.

As to `CCCCNC(=O)NS(=O)(=O)c1ccc(OCCC)cc1C`, the Activity turned out to be 130 mg.

For the molecule `CCCCOc1ccc(S(=O)(=O)NC(=S)NC)c(C)c1`, the Activity stood at 77 mg.

In the case of `CCCCCOc1ccc(S(=O)(=O)NC(=S)NCCCC)c(C)c1`, the Activity is recorded as 129 mg.

Regarding `CCCCNC(=O)NS(=O)(=O)c1ccc(NC(C)=O)cc1C`, the Activity is 112 mg.

For the molecule `COc1ccc(S(=O)(=O)NC(=S)NCc2ccccc2)c(C)c1`, the Activity came to 97 mg.

In the case of `CCCCNC(=S)NS(=O)(=O)c1ccc(OCC)cc1C`, the Activity turned out to be 99 mg.

Take `CCCCNC(=S)NS(=O)(=O)c1ccc(NC(C)=O)cc1C`: the Activity is 116 mg.

`CCCCNC(=O)NS(=O)(=O)c1ccc(C)cc1C`: the Activity was 102 mg.

`CCCCNC(=S)NS(=O)(=O)c1ccc(C)cc1C`: the Activity is reported as 119 mg.

The subject of another assay is Rattus norvegicus. In words: Effect on blood glucose level per 100 ml in rat at 70 mg/kg, ip after 90 mins. The assay is classed as functional. To be noted: route intraperitoneal. The method, boiled down: as §1
`CCCCNC(=O)NS(=O)(=O)c1ccc(OC)cc1C` yielded an Activity of 114 mg.
